The values that follow come from ChEMBL document CHEMBL3243995, “Synthesis of phenolic group containing analogues of porcine secretin and their immunological properties” (J Med Chem, 1977).

Where a SMILES comes first, the peptide text is derived from it. The star is where a group is joined. Desaminotyrosyl = O=C(CCc1ccc(O)cc1)*

A short description of data set [1]: Retardation factor of the compound using 1-BuOH-pyridine-AcOH-H2O at ratio of 30:20:6:24 as solvent system by thin layer chromatography. In kind it is physicochemical. A digest of the protocol:
(§1)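 Thin-layer chromatography spots were detected with Sakaguchi, Pauly, chlorine-tolidine and ninhydrin reagents.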

A short description of data set [2]: Retardation factor of the compound using 1-BuOH-AcOH-H2O at ratio of 4:1:5 as solvent system by thin layer chromatography. In kind it is physicochemical. A digest of the protocol:
as §1

Data set [3] concerns Canis familiaris. As to the kind of experiment: Induction of pancreatic juice secretion in iv dosed anesthetized dog relative to natural porcine secretin. In kind it is functional, Canis lupus familiaris. The method, boiled down: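 Anesthetized dogs received the synthetic peptides by intravenous injection. The volume of pancreatic juice secreted was compared with that produced by pure natural porcine secretin. Responses were evaluated in four-point assays.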

Turning to `CC(C)C[C@H](NC(=O)CNC(=O)[C@H](CCC(N)=O)NC(=O)[C@H](CC(C)C)NC(=O)[C@H](CC(C)C)NC(=O)[C@H](CCCNC(=N)N)NC(=O)[C@H](CCC(N)=O)NC(=O)[C@H](CC(C)C)NC(=O)[C@H](CCCNC(=N)N)NC(=O)[C@H](C)NC(=O)[C@H](CO)NC(=O)[C@H](CC(=O)O)NC(=O)[C@H](CCCNC(=N)N)NC(=O)[C@H](CC(C)C)NC(=O)[C@H](CCCNC(=N)N)NC(=O)[C@H](CO)NC(=O)[C@H](CC(C)C)NC(=O)[C@H](CCC(=O)O)NC(=O)[C@H](CO)NC(=O)[C@@H](NC(=O)[C@H](Cc1ccccc1)NC(=O)[C@@H](NC(=O)CNC(=O)[C@H](CC(=O)O)NC(=O)[C@H](CO)NC(=O)[C@H](Cc1cnc[nH]1)NC(=O)CCc1ccc(O)cc1)[C@@H](C)O)[C@@H](C)O)C(=O)N[C@H](C(N)=O)C(C)C` (Desaminotyrosyl-HSDGTFTSELSRLRDSARLQRLLQGLV-NH2), the Rf is 0.58 in data set [1] and 0.2 in data set [2]. For the same compound, in data set [3], the Activity is given as 4.1%.
With “H-HSDGTFTSELSRLRDSARLQRLLQGLV-NH2 [listing 1 of 2 here]”, the results for the Rf in data set [1] and in data set [2] were 0.58 and 0.19, respectively.
In turn, “H-HSDGTFTSELSRLRDSARLQRLLQGLV-NH2 [listing 2 of 2 here]” had an Activity in data set [3] of 107.5%.
H-HSDGTYTSELSRLRDSARLQRLLQGLV-NH2: the values for the Rf in data set [1] and in data set [2] were 0.56 and 0.18, respectively. The Activity in data set [3] was 1.3%.
Consider H-YHSDGTFTSELSRLRDSARLQRLLQGLV-NH2, for which the Rf in data set [1] was 0.52; in data set [2] it was 0.18. For the same compound, the Activity in data set [3] was found to be 25.6%.
The matching figures for H-YSDGTFTSELSRLRDSARLQRLLQGLV-NH2: 0.56, 0.2 and 4.3%.
